Experimental data: ChEMBL document CHEMBL1148356, “Synthesis and biological evaluation of 3-heterocyclyl-7,8,9,10-tetrahydro-(7,10-ethano)-1,2,4-triazolo[3,4-a]phthalazines and analogues as subtype-selective inverse agonists for the GABA(A)alpha5 benzodiazepine binding site” (J Med Chem, 2004)
Active and inactive are the calls of the source. No cut-off for these calls is given here.

How the values were obtained:
[1] = target: T1, GABA-A receptor; alpha-1/beta-3/gamma-2 (Homo sapiens, UniProt P14867+P18507+P28472); assay: Binding affinity towards human alpha-1-beta-3-gamma-2 GABA-A receptor using [3H]Ro-151788 expressed in L(tk-) cells; type: cell-based
T1 sequence (P14867 whole entry): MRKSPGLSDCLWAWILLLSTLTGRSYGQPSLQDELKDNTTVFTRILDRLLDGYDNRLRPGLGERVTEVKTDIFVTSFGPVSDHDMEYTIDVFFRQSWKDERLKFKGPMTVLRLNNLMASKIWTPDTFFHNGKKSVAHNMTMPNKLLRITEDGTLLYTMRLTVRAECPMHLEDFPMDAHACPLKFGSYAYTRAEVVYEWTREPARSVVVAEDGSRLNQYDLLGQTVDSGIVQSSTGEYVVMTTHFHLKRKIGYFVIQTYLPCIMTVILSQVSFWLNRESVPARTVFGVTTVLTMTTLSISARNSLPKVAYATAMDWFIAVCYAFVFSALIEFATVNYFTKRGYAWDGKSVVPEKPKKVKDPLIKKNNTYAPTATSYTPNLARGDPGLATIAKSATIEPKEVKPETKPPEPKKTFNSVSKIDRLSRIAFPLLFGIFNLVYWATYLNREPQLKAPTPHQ
T1 sequence (P18507 whole entry): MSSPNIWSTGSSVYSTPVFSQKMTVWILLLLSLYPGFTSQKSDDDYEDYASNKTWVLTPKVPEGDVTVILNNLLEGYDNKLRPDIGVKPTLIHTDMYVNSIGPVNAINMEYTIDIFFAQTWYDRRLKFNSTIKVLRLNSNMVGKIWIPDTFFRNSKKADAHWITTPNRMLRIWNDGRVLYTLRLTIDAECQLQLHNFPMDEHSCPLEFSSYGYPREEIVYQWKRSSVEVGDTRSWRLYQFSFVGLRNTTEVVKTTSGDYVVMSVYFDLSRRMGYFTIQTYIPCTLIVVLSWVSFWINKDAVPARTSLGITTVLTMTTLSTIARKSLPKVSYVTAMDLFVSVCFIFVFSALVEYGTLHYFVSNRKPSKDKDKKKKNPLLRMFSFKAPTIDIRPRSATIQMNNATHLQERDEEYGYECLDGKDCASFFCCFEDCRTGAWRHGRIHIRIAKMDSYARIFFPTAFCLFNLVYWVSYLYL
T1 sequence (P28472 whole entry): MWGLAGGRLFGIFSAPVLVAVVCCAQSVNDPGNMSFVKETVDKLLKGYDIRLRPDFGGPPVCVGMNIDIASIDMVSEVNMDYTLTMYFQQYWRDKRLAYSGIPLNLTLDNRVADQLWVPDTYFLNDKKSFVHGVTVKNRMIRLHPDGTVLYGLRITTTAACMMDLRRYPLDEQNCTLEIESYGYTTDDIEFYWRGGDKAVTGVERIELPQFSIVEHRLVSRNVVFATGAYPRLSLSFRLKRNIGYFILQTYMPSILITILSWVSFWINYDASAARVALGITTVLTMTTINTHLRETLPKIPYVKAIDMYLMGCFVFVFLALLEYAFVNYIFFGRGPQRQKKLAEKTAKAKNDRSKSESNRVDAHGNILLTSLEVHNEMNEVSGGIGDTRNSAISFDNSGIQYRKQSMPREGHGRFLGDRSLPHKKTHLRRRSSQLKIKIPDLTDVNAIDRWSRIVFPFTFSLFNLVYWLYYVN

[2] = Oral bioavailability in rat; type: ADME, organism-based; conditions: in vivo
Method in brief: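 Male SD rats with jugular cannulas were fasted overnight and dosed either by tail-vein IV bolus or orally (n = 3 per route). Serial jugular blood samples were taken up to 8 h. Plasma was frozen at −20 °C, protein-precipitated with acetonitrile containing internal standard, and quantified by LC-MS/MS.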

[3] = target: T2, GABA-A receptor; alpha-5/beta-3/gamma-2 (Homo sapiens, UniProt P18507+P28472+P31644); assay: Binding affinity towards human alpha-5-beta-3-gamma-2 GABA-A receptor using [3H]Ro-151788 expressed in L(tk-) cells; type: cell-based
T2 sequence (P18507 whole entry): T1 sequence (P18507 whole entry)
T2 sequence (P28472 whole entry): T1 sequence (P28472 whole entry)
T2 sequence (P31644 whole entry): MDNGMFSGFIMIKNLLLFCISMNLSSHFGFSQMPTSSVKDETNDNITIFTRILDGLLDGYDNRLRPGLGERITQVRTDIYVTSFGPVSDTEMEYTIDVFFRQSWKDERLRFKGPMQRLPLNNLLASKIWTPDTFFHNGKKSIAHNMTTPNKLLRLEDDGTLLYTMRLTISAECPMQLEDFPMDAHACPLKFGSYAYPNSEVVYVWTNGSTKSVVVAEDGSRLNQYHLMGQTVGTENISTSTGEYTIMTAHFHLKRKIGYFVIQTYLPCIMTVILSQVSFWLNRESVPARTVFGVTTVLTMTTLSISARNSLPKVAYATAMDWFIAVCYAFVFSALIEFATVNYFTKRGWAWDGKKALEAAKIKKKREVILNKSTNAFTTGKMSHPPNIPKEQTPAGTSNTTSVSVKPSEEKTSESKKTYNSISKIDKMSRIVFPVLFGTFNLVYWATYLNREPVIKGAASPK

[4] = target: T3, GABA-A receptor; alpha-2/beta-3/gamma-2 (Homo sapiens) (UniProt P18507+P28472+P47869); assay: Percent change in electrophysiological response in Xenopus oocytes expressing Alpha2-beta3-gamma2 GABA-A receptor; type: functional, cell-based; conditions: Oocyte
Method in brief: (§1)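 Two-electrode voltage clamp on Xenopus oocytes injected with human GABA-A subunit cDNAs, 24-72 h expression, perfused with modified Barth's medium at pH 7.5, clamped between -40 and -70 mV. The GABA EC20 was titrated against a 3 mM GABA maximum. […] Result is % change of control current, mean ± SE of ≥4 oocytes.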

[5] = target: T4, GABA-A receptor; alpha-3/beta-3/gamma-2 (Homo sapiens, UniProt P18507+P28472+P34903); assay: Binding affinity towards human gamma-aminobutyric-acid A receptor alpha-3-beta-3-gamma-2 using [3H]Ro-151788 expressed in L(tk-) cells; type: cell-based
T4 sequence (P18507 whole entry): T1 sequence (P18507 whole entry)
T4 sequence (P28472 whole entry): T1 sequence (P28472 whole entry)
T4 sequence (P34903 whole entry): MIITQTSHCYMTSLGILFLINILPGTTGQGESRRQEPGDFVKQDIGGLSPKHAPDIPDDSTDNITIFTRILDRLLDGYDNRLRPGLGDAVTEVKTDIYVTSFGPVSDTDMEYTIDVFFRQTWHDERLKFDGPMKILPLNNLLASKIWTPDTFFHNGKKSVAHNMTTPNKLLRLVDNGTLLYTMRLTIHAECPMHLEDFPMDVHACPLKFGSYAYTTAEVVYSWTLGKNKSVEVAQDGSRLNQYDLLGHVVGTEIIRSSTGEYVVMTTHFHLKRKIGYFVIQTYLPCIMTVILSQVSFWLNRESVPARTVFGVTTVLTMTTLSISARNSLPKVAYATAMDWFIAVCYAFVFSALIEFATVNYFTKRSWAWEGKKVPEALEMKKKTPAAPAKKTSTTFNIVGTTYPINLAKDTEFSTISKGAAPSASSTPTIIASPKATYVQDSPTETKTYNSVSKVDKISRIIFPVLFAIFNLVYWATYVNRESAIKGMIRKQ

[6] = target: T5, GABA-A receptor; alpha-1/beta-3/gamma-2 (Homo sapiens) (UniProt P14867+P18507+P28472); assay: Percent change in electrophysiological response in Xenopus oocytes expressing Alpha1-beta3-gamma2 GABA-A receptor; type: functional, cell-based; conditions: Oocyte; method in brief: as §1
[7] = target: T6, GABA-A receptor; alpha-3/beta-3/gamma-2 (Homo sapiens) (UniProt P18507+P28472+P34903); assay: Percent change in electrophysiological response in Xenopus oocytes expressing Alpha3-beta3-gamma2 GABA-A receptor; type: functional, cell-based; conditions: Oocyte; method in brief: as §1
[8] = target: T7, GABA-A receptor; alpha-5/beta-3/gamma-2 (Homo sapiens) (UniProt P18507+P28472+P31644); assay: Percent change in electrophysiological response in Xenopus oocytes expressing Alpha-5-beta-3-gamma-2 GABA-A receptor; type: functional, cell-based; conditions: Oocyte; method in brief: as §1
[9] = target: T8, GABA-A receptor; alpha-2/beta-3/gamma-2 (Homo sapiens, UniProt P18507+P28472+P47869); assay: Binding affinity towards human gamma-aminobutyric-acid A receptor alpha-2-beta-3-gamma-2 using [3H]Ro-151788 expressed in L(tk-) cells; type: cell-based
T8 sequence (P18507 whole entry): T1 sequence (P18507 whole entry)
T8 sequence (P28472 whole entry): T1 sequence (P28472 whole entry)
T8 sequence (P47869 whole entry): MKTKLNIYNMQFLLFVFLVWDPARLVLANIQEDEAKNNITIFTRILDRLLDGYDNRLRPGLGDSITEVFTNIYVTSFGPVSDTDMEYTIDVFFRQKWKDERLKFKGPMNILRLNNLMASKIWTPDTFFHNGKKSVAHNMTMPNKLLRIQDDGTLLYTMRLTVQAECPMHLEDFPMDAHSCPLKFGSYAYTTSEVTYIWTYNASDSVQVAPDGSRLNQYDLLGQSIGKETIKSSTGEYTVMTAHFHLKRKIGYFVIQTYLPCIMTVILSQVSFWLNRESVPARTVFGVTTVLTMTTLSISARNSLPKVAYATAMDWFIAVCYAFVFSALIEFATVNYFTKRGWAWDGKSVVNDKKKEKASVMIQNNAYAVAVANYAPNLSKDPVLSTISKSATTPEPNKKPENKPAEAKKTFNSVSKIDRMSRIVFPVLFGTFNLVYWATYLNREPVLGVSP

Rattus norvegicus = assay: Tested for cognitive performance in rats in delayed matching-to-place version of water maze test at 0.3 mg/kg i.p.; Enhanced performance; type: functional, organism-based; set-up: dose 0.3 mg/kg
[10] = target: T5, GABA-A receptor; alpha-1/beta-3/gamma-2 (Homo sapiens); assay: Percent maximum change in electrophysiological response in Xenopus oocytes expressing alpha-1-beta-3-gamma-2 GABA-A receptor; type: functional, cell-based; conditions: Oocyte; method in brief: as §1
[11] = target: T6, GABA-A receptor; alpha-3/beta-3/gamma-2 (Homo sapiens); assay: Percent maximum change in electrophysiological response in Xenopus oocytes expressing alpha-3-beta-3-gamma-2 GABA-A receptor; type: functional, cell-based; conditions: Oocyte; method in brief: as §1
[12] = target: T3, GABA-A receptor; alpha-2/beta-3/gamma-2 (Homo sapiens); assay: Percent maximum change in electrophysiological response in Xenopus oocytes expressing alpha-2-beta-3-gamma-2 GABA-A receptor; type: functional, cell-based; conditions: Oocyte; method in brief: as §1
[13] = target: T7, GABA-A receptor; alpha-5/beta-3/gamma-2 (Homo sapiens); assay: Percent maximum change in electrophysiological response in Xenopus oocytes expressing alpha-5-beta-3-gamma-2 GABA-A receptor; type: functional, cell-based; conditions: Oocyte; method in brief: as §1

SMILES	Ki [1]	bioavailability [2]	Ki [3]	Efficacy [4]	Ki [5]	Efficacy [6]	Efficacy [7]	Efficacy [8]	Ki [9]	Activity (Rattus norvegicus)	Efficacy [10]	Efficacy [11]	Efficacy [12]	Efficacy [13]
Cc1cccc(COc2nn3c(-c4nc(C)no4)nnc3c3c2C2CCC3CC2)n1	75.7 nM	< 1%	1.4 nM	-10%	11 nM	-15%	-21%	-35%	–	–	–	–	–	–
Cc1cccc(COc2nn3c(-c4cnccn4)nnc3c3c2C2CCC3CC2)n1	84 nM	–	1.8 nM	8%	10.6 nM	12%	19%	-9%	28.4 nM	–	–	–	–	–
Cc1cccc(COc2nn3c(-c4ccccc4)nnc3c3c2C2CCC3CC2)n1	122 nM	–	3 nM	35%	23.7 nM	53%	44%	14%	44.5 nM	–	–	–	–	–
CC1(C)CC(=O)c2c(SCCO)sc(-c3nccs3)c2C1	–	–	–	–	–	–	–	–	–	Active	–	–	–	–
CCOC(=O)c1ncn2c1[C@@H]1CCCN1C(=O)c1cc(OC)ccc1-2	–	–	–	-17%	–	-12%	-3%	-12%	–	–	-18%	-11%	-26%	-21%
Cc1cccc(COc2nn3c(-c4ccccc4)nnc3c3ccccc23)n1	1.9 nM	–	1.3 nM	-3.8%	0.33 nM	0.7%	-8.3%	11%	1 nM	–	–	–	–	–
Cc1cccc(COc2nn3c(-c4cc(C)on4)nnc3c3c2C2CCC3CC2)n1	–	3%	–	14%	–	21%	-1%	-29%	–	–	–	–	–	–
Cc1noc(-c2nnc3c4c(c(OCc5ccccc5Br)nn23)C2CCC4CC2)n1	58.5 nM	–	1 nM	-18%	6.2 nM	-12%	12%	-42%	16.5 nM	–	–	–	–	–
